Test results published in ChEMBL document CHEMBL1126240, “Structure-activity relationship studies of central nervous system agents. 5. Effect of the hydrocarbon chain on the affinity of 4-substituted 1-(3-chlorophenyl)piperazines for 5-HT1A receptor site” (J Med Chem, 1992).

Experiments:
[1] = target: T1, 5-hydroxytryptamine receptor 1A (Rattus norvegicus, UniProt P19327); experiment: In vitro ability to displace [3H]8-hydroxy-2-(di-n-propylamino) tetralin binding from 5-hydroxytryptamine 1A receptor site in rat brain hippocampus; type: tissue-based
T1 sequence (P19327 whole entry): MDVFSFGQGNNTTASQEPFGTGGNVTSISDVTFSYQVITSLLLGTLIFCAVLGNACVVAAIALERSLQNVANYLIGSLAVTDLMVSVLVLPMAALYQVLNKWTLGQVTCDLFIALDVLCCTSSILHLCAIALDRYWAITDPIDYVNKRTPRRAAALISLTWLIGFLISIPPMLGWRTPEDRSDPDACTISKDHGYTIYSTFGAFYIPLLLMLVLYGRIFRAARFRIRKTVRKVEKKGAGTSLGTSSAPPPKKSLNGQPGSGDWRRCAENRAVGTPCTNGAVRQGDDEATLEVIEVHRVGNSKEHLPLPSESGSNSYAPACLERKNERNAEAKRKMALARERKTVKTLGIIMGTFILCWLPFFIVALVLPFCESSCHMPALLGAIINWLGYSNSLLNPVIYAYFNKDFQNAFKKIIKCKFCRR

[2] = Compound was evaluated for the Ionization constants at 37 degree Celsius pKa1; type: physicochemical; details: read-out: pKa1
Outline: (§1)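 Potentiometric titration at 37 °C; pKa values fitted to the titration data by nonlinear regression.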

[3] = target: T2, 5-hydroxytryptamine receptor 1A (Rattus norvegicus) (UniProt P19327); experiment: Ability to displace the protonated form of [3H]8-hydroxy-2-(di-n-propylamino)tetralin binding from labeled 5-hydroxytryptamine 1A receptor site in rat brain hippocampus; type: tissue-based
T2 sequence (whole entry): T1 sequence (P19327 whole entry)
Outline: (§2)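 Radioligand displacement in rat hippocampal tissue using [³H]-8-OH-DPAT as ligand, following a previously published protocol; affinity given as Ki for the protonated (AH+) species.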

[4] = % ionization at the pH 7.4 at 37 degree Centigrade; type: ADME
Outline: (§3)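 Fraction ionized calculated from eq 1 using pKa2 measured by potentiometric titration at 37 °C, for pH 7.4 and 37 °C.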

[5] = Compound was evaluated for the Ionization constants at 37 degree Centigrade pKa2; type: physicochemical; details: read-out: pKa2; outline: as §1
[6] = target: T2, 5-hydroxytryptamine receptor 1A (Rattus norvegicus); experiment: Compound was evaluated for its ability to displace the protonated form of [3H]8-hydroxy-2-(di-n-propylamino)tetralin binding from labeled 5-HT 1A receptor site.; outline: as §2
[7] = Compound was evaluated for the percentage ionization at the pH 7.4 at 37 degree Centigrade; type: ADME; outline: as §3
[8] = target: T2, 5-hydroxytryptamine receptor 1A (Rattus norvegicus); details: Hippocampus

SMILES | Ki [1] [nM] | pKa [2] | KiAH [3] [nM] | Ionization [4] [%] | pKa [5] | KiAH [6] [nM] | Ionization [7] [%] | KiAH [8] [nM]
O=C(Cc1ccccc1)N1CCN(c2cccc(Cl)c2)CC1 | 14800 | – | – | – | – | – | – | –
CC(C)N1CCN(c2cccc(Cl)c2)CC1 | 159 | 2.37 | 102 | 64 | 7.65 | – | – | –
CC(=O)N1CCN(c2cccc(Cl)c2)CC1 | > 100000 | – | – | – | – | – | – | –
O=C(c1ccccc1)N1CCN(c2cccc(Cl)c2)CC1 | > 100000 | – | – | – | – | – | – | –
Clc1cccc(N2CCOCC2)c1 | > 100000 | 2.33 | – | – | – | – | – | –
Clc1cccc(N2CCNCC2)c1 [CHLOROPHENYLPIPERAZINE] | 143 | – | 131 | 91.3 | 8.42 | – | – | –
OCCN1CCN(c2cccc(Cl)c2)CC1 | 202 | – | 50.3 | 24.9 | 6.92 | – | – | –
CCCCN1CCN(c2cccc(Cl)c2)CC1 | 18.4 | 2.43 | 3.06 | 16.6 | 6.7 | – | – | –
CCCN(CCC)C1CCc2cccc(O)c2C1 (stereo unspecified) [8-OH-DPAT] | – | – | – | – | 8.02 | 1.16 | 80.6 | –
CC(C)C(=O)N1CCN(c2cccc(Cl)c2)CC1 | > 100000 | – | – | – | – | – | – | –
C=CCN1CCN(c2cccc(Cl)c2)CC1 | 251 | 2.94 | 81.2 | 32.4 | 7.08 | – | – | –
O=C1c2ccccc2S(=O)(=O)N1CCCCN1CCN(c2ncccn2)CC1 [IPSAPIRONE] | 3.4 | – | – | 0.7 | 5.25 | – | – | 0.024
CCCC(=O)N1CCN(c2cccc(Cl)c2)CC1 | 49000 | – | – | – | – | – | – | –
CCCCCCN1CCN(c2cccc(Cl)c2)CC1 | 2.67 | 2.57 | 0.032 | 1.2 | 5.49 | – | – | –
CCC(C)N1CCN(c2cccc(Cl)c2)CC1 (stereo unspecified) | 127 | 2.32 | 27.4 | 21.6 | 6.84 | – | – | –
CCCCCN1CCN(c2cccc(Cl)c2)CC1 | 5.54 | 2.46 | 0.282 | 5.1 | 6.13 | – | – | –
CN1CCN(c2cccc(Cl)c2)CC1 | 152 | 2.82 | 134 | 88.1 | 8.27 | – | – | –
CCN1CCN(c2cccc(Cl)c2)CC1 | 220 | 2.48 | 166 | 75.5 | 7.89 | – | – | –
CCC(=O)N1CCN(c2cccc(Cl)c2)CC1 | 30800 | – | – | – | – | – | – | –
Clc1cccc(N2CC[N+]3(CCCC3)CC2)c1 | 7220 | – | – | – | – | – | – | –
CC1(C)CC(=O)N(CCCCN2CCN(c3ncccn3)CC2)C(=O)C1 [GEPIRONE] | – | – | 20.2 | 63.5 | 7.64 | – | – | –
Clc1cccc(N2CCN(Cc3ccccc3)CC2)c1 | 166 | – | 0.166 | 0.1 | 4.39 | – | – | –
CCCN1CCN(c2cccc(Cl)c2)CC1 | 122 | 2.39 | 38.9 | 31.9 | 7.07 | – | – | –
